Measured values: ChEMBL document CHEMBL1133513, “Synthesis and biological activity of novel 5-fluoro-2'-deoxyuridine phosphoramidate prodrugs” (J Med Chem, 2000)

How the values were obtained:
Type in all cases: functional, cell-based
[1] = system: L1210; test: Growth inhibition in L1210 mouse Leukemia cells for a treatment time of 24 hr; details: L1210, 24 h
Procedure, shortened: (§1)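 L1210 cells in exponential growth, 3–6 × 10^4/mL in Fischer's medium with 10% horse serum, 1% glutamine, 1% antibiotic–antimycotic. Drug added from ethanol dilutions (50 μL per 10 mL), exposure 2, 8, 24 or 48 h. Cells then spun down, resuspended in drug-free medium, counted 48 h after treatment start. IC50 read from percent-of-control count versus concentration plots.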

[2] = system: L1210; test: Growth inhibition in L1210 mouse Leukemia cells for a treatment time of 48 hr; details: L1210, 48 h; procedure, shortened: as §1
[3] = system: L1210; test: Growth inhibition in L1210 mouse Leukemia cells for a treatment time of 8 hr; details: L1210, 8 h; procedure, shortened: as §1
[4] = system: L1210; test: Growth inhibition in L1210 mouse Leukemia cells for a treatment time of 2 hr; details: L1210, 2 h; procedure, shortened: as §1

Compound	IC50 [1] [nM]	IC50 [2] [nM]	IC50 [3] [nM]	IC50 [4] [nM]
CN(CCBr)P(=O)(NCC1OC(n2cc(F)c(=O)[nH]c2=O)CC1O)OCc1ccc([N+](=O)[O-])o1 (stereo not given)	108	34	504	1100
O=c1[nH]cc(F)c(=O)[nH]1 [FLUOROURACIL]	–	125	–	–
